Activity calls are given as the source filed them. The calls are words filed in the database; no cut-off is given here.
What was measured:
WI-38 [1] = assay: Cytotoxicity in human WI38 cells assessed as reduction in cell viability incubated for 48 hrs by MTT assay; type: cell-based
How it was run: (§1)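 MTT viability assay on A375 melanoma, A549 lung adenocarcinoma and WI-38 normal lung fibroblast cells after 24 and 48 h treatment. IC50 values are in µM, expressed as mean ± SD.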

WI-38 [2] = assay: Cytotoxicity in human WI38 cells assessed as reduction in cell viability incubated for 24 hrs by MTT assay; type: cell-based; how it was run: as §1
A-375 [3] = assay: Cytotoxicity in human A375 cells assessed as reduction in cell viability incubated for 48 hrs by MTT assay; type: functional, cell-based; how it was run: as §1
A549 [4] = assay: Cytotoxicity in human A549 cells assessed as reduction in cell viability incubated for 24 hrs by MTT assay; type: functional, cell-based; how it was run: as §1
A549 [5] = assay: Cytotoxicity in human A549 cells assessed as reduction in cell viability incubated for 48 hrs by MTT assay; type: functional, cell-based; how it was run: as §1
A-375 [6] = assay: Cytotoxicity in human A375 cells assessed as reduction in cell viability incubated for 24 hrs by MTT assay; type: functional, cell-based; how it was run: as §1
A-375 [7] = assay: Induction of GSH depletion in human A375 cells by fluorimetry; type: functional, cell-based
[8] = Antioxidant activity assessed as hydroxyl radical scavenging activity at 1 to 1000 ug/ml incubated for 1 hr; type: functional
[9] = Antioxidant activity assessed as DPPH radical scavenging activity at 1 to 1000 ug/ml incubated for 30 mins by spectrophotometry; type: functional
[10] = Antioxidant activity at 1 to 1000 ug/ml incubated for 90 mins by FRAP assay; type: functional
A549 [11] = assay: Induction of GSH depletion in human A549 cells by fluorimetry; type: functional, cell-based
[12] = Homo sapiens, A-375, 48 h, read-out: IC50
[13] = Homo sapiens, A549, 24 h, read-out: IC50
[14] = Homo sapiens, A549, 48 h, read-out: IC50
[15] = Homo sapiens, A-375, 24 h, read-out: IC50

Compound	IC50 (WI-38 [1]; wi-38)	IC50 (WI-38 [2]; wi-38)	IC50 (A-375 [3]; [12])	IC50 (A549 [4]; [13])	IC50 (A549 [5]; [14])	IC50 (A-375 [6]; [15])	Activity (A-375 [7])	Activity [8]	Activity [9]	Activity [10]	Activity (A549 [11])	IC50 (WI-38 [1]; Homo sapiens, WI-38, 48 h, read-out: IC50)	IC50 (WI-38 [2]; Homo sapiens, WI-38, 24 h, read-out: IC50)	IC50 (A549 [4]; a549)	IC50 (A549 [5]; a549)	IC50 (A-375 [6]; a-375)	IC50 (A-375 [3]; a-375)
COc1cc(C2Oc3cc(-c4cc(=O)c5c(O)cc(O)cc5o4)ccc3OC2c2cc(CN)on2)ccc1O (stereo unspecified)	Non-Toxic	Non-Toxic	4.6 µM	5.2 µM	2.2 µM	7.5 µM	–	–	–	–	–	–	–	–	–	–	–
COc1cc(C2Oc3cc(-c4cc(=O)c5c(O)cc(O)cc5o4)ccc3OC2c2cc(C(=O)NS(=O)(=O)c3ccccc3)on2)ccc1O (stereo unspecified)	Non-Toxic	Non-Toxic	3.5 µM	51 µM	6.3 µM	7.2 µM	–	–	–	–	–	–	–	–	–	–	–
COc1cc(C2Oc3cc(-c4cc(=O)c5c(O)cc(O)cc5o4)ccc3OC2/C=C2/C(=O)ONC2c2ccc(Cl)cc2)ccc1O (stereo unspecified)	Non-Toxic	Non-Toxic	0.94 µM	2 µM	1.2 µM	1.2 µM	–	–	–	–	–	–	–	–	–	–	–
COc1cc(C2Oc3cc(-c4cc(=O)c5c(O)cc(O)cc5o4)ccc3OC2CO)ccc1O (stereo unspecified)	Non-Toxic	Non-Toxic	49.2 µM	88.6 µM	68 µM	71.6 µM	inactive	inactive	inactive	inactive	inactive	–	–	–	–	–	–
COc1cc(C2Oc3cc(-c4cc(=O)c5c(O)cc(O)cc5o4)ccc3OC2/C=C2/C(=O)ONC2c2ccccc2)ccc1O (stereo unspecified)	Non-Toxic	Non-Toxic	15.6 µM	13.5 µM	10 µM	18.5 µM	–	–	–	–	–	–	–	–	–	–	–
COc1cc(C2Oc3cc(-c4cc(=O)c5c(O)cc(O)cc5o4)ccc3OC2/C=C2/C(=O)ONC2CCl)ccc1O (stereo unspecified)	–	–	0.035 µM	0.095 µM	0.07 µM	0.04 µM	–	–	–	–	–	4.9 µM	5.5 µM	–	–	–	–
COc1cc(C2Oc3cc(-c4cc(=O)c5c(O)cc(O)cc5o4)ccc3OC2C=O)ccc1O (stereo unspecified)	Non-Toxic	Non-Toxic	43.8 µM	96 µM	87.8 µM	63 µM	–	–	–	–	–	–	–	–	–	–	–
COc1cc(C2Oc3cc(-c4cc(=O)c5c(O)cc(O)cc5o4)ccc3OC2/C=C2/C(=O)ONC2c2ccc(C)cc2)ccc1O (stereo unspecified)	Non-Toxic	Non-Toxic	6.7 µM	12.7 µM	9 µM	9.2 µM	–	–	–	–	–	–	–	–	–	–	–
COc1cc(C2Oc3cc(-c4cc(=O)c5c(O)cc(O)cc5o4)ccc3OC2c2cc(CO)on2)ccc1O (stereo unspecified)	Non-Toxic	Non-Toxic	74.9 µM	–	–	–	–	–	–	–	–	–	–	Not Active	Not Active	Not Active	–
COc1cc(C2Oc3cc(-c4cc(=O)c5c(O)cc(O)cc5o4)ccc3OC2/C=C2/C(=O)ON(c3ccccc3)C2C)ccc1O (stereo unspecified)	Non-Toxic	Non-Toxic	–	83 µM	71.5 µM	–	–	–	–	–	–	–	–	–	–	Not Active	Not Active
COc1cc(C2Oc3cc(-c4cc(=O)c5c(O)cc(O)cc5o4)ccc3OC2c2cc(C(=O)NC3CCCCC3)on2)ccc1O (stereo unspecified)	Non-Toxic	Non-Toxic	28.8 µM	80 µM	14.5 µM	66.8 µM	–	–	–	–	–	–	–	–	–	–	–

— ChEMBL document CHEMBL4334468, “Exploring Mitochondria-Mediated Intrinsic Apoptosis by New Phytochemical Entities: An Explicit Observation of Cytochrome c Dynamics on Lung and Melanoma Cancer Cells” (J Med Chem, 2019)
